≈ marks a conversion by molar mass, not a printed value.
test system: K562; test: Growth inhibitory concentration against human chronic myeloid leukemic cells; assay type: functional; conditions: not given; call rule not given here
Summary of the method: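 K-562 suspension cells (1 × 10^4) exposed to 10 twofold dilutions for 72h at 37°C, 5% CO2; proliferation counted with an electronic cell analyzer (CASY); GI50 reported.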

SMILES | GI50 [µg/mL]
Nc1nn2c(O)cc(-c3cc([N+](=O)[O-])c(Cl)cc3Cl)nc2c1[N+](=O)[O-] | > 50
Nc1nn2c(O)cc(CNCCO)nc2c1[N+](=O)[O-] | > 50
CCSC(N)NCc1cc(O)n2nc(N)c([N+](=O)[O-])c2n1 (centres undefined) | > 50
Nc1nn2c(O)cc(-c3ccc(F)cc3)nc2c1[N+](=O)[O-] | > 50
Nc1nn2c(O)cc(CNNc3ccc(F)cc3)nc2c1[N+](=O)[O-] | 19.7 (≈ 59.1 µM)
Nc1nn2c(O)cc(CCl)nc2c1[N+](=O)[O-] | > 50
Nc1nn2c(O)cc(-c3ccccc3F)nc2c1[N+](=O)[O-] | > 50
Nc1nn2c(O)cc(-c3ccccc3)nc2c1[N+](=O)[O-] | > 50
Nc1nn2c(O)cc(CNNCCO)nc2c1[N+](=O)[O-] | > 50
NC(=S)NNCc1cc(O)n2nc(N)c([N+](=O)[O-])c2n1 | > 50
NC(=NCc1cc(O)n2nc(N)c([N+](=O)[O-])c2n1)SCc1ccccc1 | > 50
CCN(CC)C(=S)SCc1cc(O)n2nc(N)c([N+](=O)[O-])c2n1 | 33.1 (≈ 92.9 µM)
Nc1nn2c(O)cc(CNNc3ccc(S(=O)(=O)O)cc3)nc2c1[N+](=O)[O-] | > 50
COc1ccc(NNCc2cc(O)n3nc(N)c([N+](=O)[O-])c3n2)cc1 | 5.1 (≈ 14.8 µM)
Nc1nn2c(O)cc(CN3CCN(CCO)CC3)nc2c1[N+](=O)[O-] | > 50
Nc1nn2c(O)cc(CN3CCN(C(c4ccccc4)c4ccccc4)CC3)nc2c1[N+](=O)[O-] | 9 (≈ 19.6 µM)
CCN(CC)C(=O)N1CCN(Cc2cc(O)n3nc(N)c([N+](=O)[O-])c3n2)CC1 | > 50
NNCc1cc(O)n2nc(N)c([N+](=O)[O-])c2n1 | 26.5 (≈ 111 µM)

test system: not listed separately; test: Therapeutic index (ratio of CC50 and IC50) was determined; assay type: cell-based; conditions: human, HeLa cells; read-out: TI
Summary of the method: (§1)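 TI computed by dividing mean HeLa CC50 (72h crystal violet cytotoxicity) by mean IC50 from the CVB3 CPE inhibition assay in HeLa cells.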

SMILES | selectivity ratio
Nc1nn2c(O)cc(-c3cc([N+](=O)[O-])c(Cl)cc3Cl)nc2c1[N+](=O)[O-] | > 25.6
Nc1nn2c(O)cc(-c3ccc(F)cc3)nc2c1[N+](=O)[O-] | > 2
Nc1nn2c(O)cc(CNNc3ccc(F)cc3)nc2c1[N+](=O)[O-] | > 17.2
Nc1nn2c(O)cc(-c3ccccc3F)nc2c1[N+](=O)[O-] | 3.2
Nc1nn2c(O)cc(-c3ccccc3)nc2c1[N+](=O)[O-] | > 3.4
COc1ccc(NNCc2cc(O)n3nc(N)c([N+](=O)[O-])c3n2)cc1 | 3.8

test system: not listed separately; test: Therapeutic index (ratio of CC50 and IC50) was determined; NA denotes ''Not active''; assay type: cell-based; conditions: human, hela; summary of the method: as §1

SMILES | TI
Nc1nn2c(O)cc(CNCCO)nc2c1[N+](=O)[O-] | Not Active
CCSC(N)NCc1cc(O)n2nc(N)c([N+](=O)[O-])c2n1 (centres undefined) | Not Active
Nc1nn2c(O)cc(CCl)nc2c1[N+](=O)[O-] | Not Active
Nc1nn2c(O)cc(CNNCCO)nc2c1[N+](=O)[O-] | Not Active
NC(=S)NNCc1cc(O)n2nc(N)c([N+](=O)[O-])c2n1 | Not Active
NC(=NCc1cc(O)n2nc(N)c([N+](=O)[O-])c2n1)SCc1ccccc1 | Not Active
CCN(CC)C(=S)SCc1cc(O)n2nc(N)c([N+](=O)[O-])c2n1 | Not Active
Nc1nn2c(O)cc(CNNc3ccc(S(=O)(=O)O)cc3)nc2c1[N+](=O)[O-] | Not Active
Nc1nn2c(O)cc(CN3CCN(CCO)CC3)nc2c1[N+](=O)[O-] | Not Active
Nc1nn2c(O)cc(CN3CCN(C(c4ccccc4)c4ccccc4)CC3)nc2c1[N+](=O)[O-] | Not Active
CCN(CC)C(=O)N1CCN(Cc2cc(O)n3nc(N)c([N+](=O)[O-])c3n2)CC1 | Not Active
NNCc1cc(O)n2nc(N)c([N+](=O)[O-])c2n1 | Not Active

test system: L929; test: Growth inhibitory concentration against mouse fibroblast cells; assay type: functional; conditions: not given
Summary of the method: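 L-929 fibroblasts (1 × 10^4) added to 10 twofold dilutions and incubated 72h at 37°C, 5% CO2; growth measured by optical density after methylene blue staining; GI50 reported.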

SMILES | GI50 [µg/mL]
Nc1nn2c(O)cc(-c3cc([N+](=O)[O-])c(Cl)cc3Cl)nc2c1[N+](=O)[O-] | > 50
Nc1nn2c(O)cc(CNCCO)nc2c1[N+](=O)[O-] | > 50
CCSC(N)NCc1cc(O)n2nc(N)c([N+](=O)[O-])c2n1 (centres undefined) | > 50
Nc1nn2c(O)cc(-c3ccc(F)cc3)nc2c1[N+](=O)[O-] | > 50
Nc1nn2c(O)cc(CNNc3ccc(F)cc3)nc2c1[N+](=O)[O-] | 41.4 (≈ 124 µM)
Nc1nn2c(O)cc(CCl)nc2c1[N+](=O)[O-] | > 50
Nc1nn2c(O)cc(-c3ccccc3F)nc2c1[N+](=O)[O-] | > 50
Nc1nn2c(O)cc(-c3ccccc3)nc2c1[N+](=O)[O-] | > 50
Nc1nn2c(O)cc(CNNCCO)nc2c1[N+](=O)[O-] | > 50
NC(=S)NNCc1cc(O)n2nc(N)c([N+](=O)[O-])c2n1 | > 50
NC(=NCc1cc(O)n2nc(N)c([N+](=O)[O-])c2n1)SCc1ccccc1 | > 50
CCN(CC)C(=S)SCc1cc(O)n2nc(N)c([N+](=O)[O-])c2n1 | > 50
Nc1nn2c(O)cc(CNNc3ccc(S(=O)(=O)O)cc3)nc2c1[N+](=O)[O-] | > 50
COc1ccc(NNCc2cc(O)n3nc(N)c([N+](=O)[O-])c3n2)cc1 | > 50
Nc1nn2c(O)cc(CN3CCN(CCO)CC3)nc2c1[N+](=O)[O-] | > 50
Nc1nn2c(O)cc(CN3CCN(C(c4ccccc4)c4ccccc4)CC3)nc2c1[N+](=O)[O-] | 19.9 (≈ 43.3 µM)
CCN(CC)C(=O)N1CCN(Cc2cc(O)n3nc(N)c([N+](=O)[O-])c3n2)CC1 | > 50
NNCc1cc(O)n2nc(N)c([N+](=O)[O-])c2n1 | 35.2 (≈ 147 µM)

test system: HeLa; test: Inhibitory concentration against Coxsackievirus B3 in HeLa cells; assay type: functional, cell-based; conditions: Homo sapiens

SMILES | IC50 [µg/mL]
Nc1nn2c(O)cc(-c3cc([N+](=O)[O-])c(Cl)cc3Cl)nc2c1[N+](=O)[O-] | 3.94 (≈ 10.2 µM)
Nc1nn2c(O)cc(CNCCO)nc2c1[N+](=O)[O-] | > 50
CCSC(N)NCc1cc(O)n2nc(N)c([N+](=O)[O-])c2n1 (centres undefined) | > 50
Nc1nn2c(O)cc(-c3ccc(F)cc3)nc2c1[N+](=O)[O-] | 50.3 (≈ 174 µM)
Nc1nn2c(O)cc(CNNc3ccc(F)cc3)nc2c1[N+](=O)[O-] | 5.81 (≈ 17.4 µM)
Nc1nn2c(O)cc(CCl)nc2c1[N+](=O)[O-] | > 50
Nc1nn2c(O)cc(-c3ccccc3F)nc2c1[N+](=O)[O-] | 20.3 (≈ 70.4 µM)
Nc1nn2c(O)cc(-c3ccccc3)nc2c1[N+](=O)[O-] | 29.6 (≈ 109 µM)
Nc1nn2c(O)cc(CNNCCO)nc2c1[N+](=O)[O-] | > 50
NC(=S)NNCc1cc(O)n2nc(N)c([N+](=O)[O-])c2n1 | > 50
NC(=NCc1cc(O)n2nc(N)c([N+](=O)[O-])c2n1)SCc1ccccc1 | > 50
CCN(CC)C(=S)SCc1cc(O)n2nc(N)c([N+](=O)[O-])c2n1 | > 50
Nc1nn2c(O)cc(CNNc3ccc(S(=O)(=O)O)cc3)nc2c1[N+](=O)[O-] | > 50
COc1ccc(NNCc2cc(O)n3nc(N)c([N+](=O)[O-])c3n2)cc1 | 17.5 (≈ 50.8 µM)
Nc1nn2c(O)cc(CN3CCN(CCO)CC3)nc2c1[N+](=O)[O-] | > 50
Nc1nn2c(O)cc(CN3CCN(C(c4ccccc4)c4ccccc4)CC3)nc2c1[N+](=O)[O-] | > 50
CCN(CC)C(=O)N1CCN(Cc2cc(O)n3nc(N)c([N+](=O)[O-])c3n2)CC1 | > 50
NNCc1cc(O)n2nc(N)c([N+](=O)[O-])c2n1 | 66.5 (≈ 278 µM)

test system: not listed separately; test: Partition coefficient (logP); assay type: physicochemical; conditions: octanol/water

SMILES | logP
Nc1nn2c(O)cc(-c3cc([N+](=O)[O-])c(Cl)cc3Cl)nc2c1[N+](=O)[O-] | 2.77
Nc1nn2c(O)cc(-c3ccc(F)cc3)nc2c1[N+](=O)[O-] | 2.34
Nc1nn2c(O)cc(CNNc3ccc(F)cc3)nc2c1[N+](=O)[O-] | 2.65
Nc1nn2c(O)cc(-c3ccccc3F)nc2c1[N+](=O)[O-] | 2.34
Nc1nn2c(O)cc(-c3ccccc3)nc2c1[N+](=O)[O-] | 2.54
CCN(CC)C(=S)SCc1cc(O)n2nc(N)c([N+](=O)[O-])c2n1 | 3.06
COc1ccc(NNCc2cc(O)n3nc(N)c([N+](=O)[O-])c3n2)cc1 | 2.46
Nc1nn2c(O)cc(CN3CCN(C(c4ccccc4)c4ccccc4)CC3)nc2c1[N+](=O)[O-] | 3.73
NNCc1cc(O)n2nc(N)c([N+](=O)[O-])c2n1 | 0.42

test system: not listed separately; test: Cytotoxic concentration against human cervix carcinoma cells; conditions: not given
Summary of the method: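 Confluent HeLa monolayers exposed 72h (37°C, 5% CO2) to twofold serial dilutions in duplicate; cells fixed and stained with crystal violet–formalin, read spectrophotometrically; CC50 = 50% cytotoxic concentration.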

SMILES | CC50 [µg/mL]
Nc1nn2c(O)cc(-c3cc([N+](=O)[O-])c(Cl)cc3Cl)nc2c1[N+](=O)[O-] | > 100
Nc1nn2c(O)cc(CNCCO)nc2c1[N+](=O)[O-] | > 50
CCSC(N)NCc1cc(O)n2nc(N)c([N+](=O)[O-])c2n1 (centres undefined) | > 50
Nc1nn2c(O)cc(-c3ccc(F)cc3)nc2c1[N+](=O)[O-] | > 100
Nc1nn2c(O)cc(CNNc3ccc(F)cc3)nc2c1[N+](=O)[O-] | > 100
Nc1nn2c(O)cc(CCl)nc2c1[N+](=O)[O-] | > 50
Nc1nn2c(O)cc(-c3ccccc3F)nc2c1[N+](=O)[O-] | 66.5 (≈ 230 µM)
Nc1nn2c(O)cc(-c3ccccc3)nc2c1[N+](=O)[O-] | > 100
Nc1nn2c(O)cc(CNNCCO)nc2c1[N+](=O)[O-] | > 50
NC(=S)NNCc1cc(O)n2nc(N)c([N+](=O)[O-])c2n1 | > 50
NC(=NCc1cc(O)n2nc(N)c([N+](=O)[O-])c2n1)SCc1ccccc1 | > 50
CCN(CC)C(=S)SCc1cc(O)n2nc(N)c([N+](=O)[O-])c2n1 | > 50
Nc1nn2c(O)cc(CNNc3ccc(S(=O)(=O)O)cc3)nc2c1[N+](=O)[O-] | > 50
COc1ccc(NNCc2cc(O)n3nc(N)c([N+](=O)[O-])c3n2)cc1 | 66.3 (≈ 192 µM)
Nc1nn2c(O)cc(CN3CCN(CCO)CC3)nc2c1[N+](=O)[O-] | > 50
Nc1nn2c(O)cc(CN3CCN(C(c4ccccc4)c4ccccc4)CC3)nc2c1[N+](=O)[O-] | 14.8 (≈ 32.2 µM)
CCN(CC)C(=O)N1CCN(Cc2cc(O)n3nc(N)c([N+](=O)[O-])c3n2)CC1 | > 50
NNCc1cc(O)n2nc(N)c([N+](=O)[O-])c2n1 | 42.6 (≈ 178 µM)

Reference: ChEMBL document CHEMBL1145228, “Anti-coxsackievirus B3 activity of 2-amino-3-nitropyrazolo[1,5-a]pyrimidines and their analogs” (Bioorg Med Chem Lett, 2005)
